# Rows were chosen to be rich in hits. Some 4.1% of all compounds tested hit in one or more screens of this group.
# DTT redox prof: compounds producing H2O2 with reducing agent – biochemical, NIH compound library profiling, artefact control for MLSCN library redox annotation, primary screen. DTT-dependent redox cycling H2O2, phenol red/HRP absorbance; 100% = 100 µM peroxide control, 0% = buffer. activation, % at 10 µM. hit rate 0.03% among 200,000. AID 878, 2007;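 active means activation of at least 50% relative to the plate's high and low controls in the primary single-dose screen; inactive means activation below 50%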;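 further: compound incubated with DTT at 0.8 mM final as the reducing agent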
# Cl transport mod: KCC2 cotransporter modulators, thallium flux, primary screen, cell-based, HEK293 KCC2, FluoZin-2 fluorescence, MLSMR; Solute carrier family 12 member 5 (Homo sapiens), Q9H2X9; KCC2 cells, thallium flux FluoZin-2 fluorescence; B-score of Tl+ flux slope (higher = more flux/activation; lower = inhibition) at 10 µM; hit rate 2.2% among 190,000; AID 1456, 2008;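 active means thallium flux slope and its plate-corrected score both differing from the plate sample mean at a set confidence after two filtering rounds, in either direction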;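 further: slope of fluorescence scaled to starting intensity during 10 to 20 s after thallium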
# Autophagy HCS: autophagy modulators in MEF cells, primary screen, imaging, high-content, MEF GFP-LC3 | MEF GFP-LC3 puncta imaging; test concentration mostly 10 µM | calls only at 10 µM (by protocol) | hit rate 0.98% among 190,000 | AID 463193, 2010;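 active means percentage of spot-positive cells more than 3 SD above its plate mean, without a fluorescence outlier flag or 80% toxicity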
# Dynein transport: inhibitors of GR-EGFP nuclear translocation, primary screen, dynein cargo transport inhibitor project, imaging, high-content, 3617.4 mouse cells. z-score, hits read low. hit rate 0.47% among 220,000. test concentration mostly 20 µM; stimulated with dexamethasone, 1 µM; hits give low values. AID 1381, 2008;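 active means plate z-score of nuclear minus cytoplasmic receptor signal below a set negative limit, without overly bright fluorescence or cell loss, cut at about -3.5 in these data, passing the limit was not always enough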;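 further: z-score of nuclear minus cytoplasmic ring GR-EGFP intensity difference per well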
#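 Buffer or medium – tet-free medium with charcoal-stripped serum · Signal – automated 10x imaging of fixed Hoechst-stained cells · Also added – dexamethasone agonist, 1.0 µM final, for 30 min · Incubation – induction 48 h, compound 1 h, agonist 30 min · Read-out – GR-EGFP nuclear translocation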
# ROMK mod: ROMK potassium channel modulators, primary screen, cell-based, thallium flux, MLSMR library. ATP-sensitive inward rectifier potassium channel 1 (Homo sapiens), P48048. Tet-inducible ROMK, thallium flux fluorescence; actives lie on both sides. B-score at 10 µM. hit rate 2% among 130,000;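 active means signal ratio slope over the read window, or its plate-corrected B-score, at least 3 SD from the plate mean, either direction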;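 further: B-score of the F/F0 ratio slope over 7 to 12 s after thallium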
# Target sequence (P48048 whole entry, looked up): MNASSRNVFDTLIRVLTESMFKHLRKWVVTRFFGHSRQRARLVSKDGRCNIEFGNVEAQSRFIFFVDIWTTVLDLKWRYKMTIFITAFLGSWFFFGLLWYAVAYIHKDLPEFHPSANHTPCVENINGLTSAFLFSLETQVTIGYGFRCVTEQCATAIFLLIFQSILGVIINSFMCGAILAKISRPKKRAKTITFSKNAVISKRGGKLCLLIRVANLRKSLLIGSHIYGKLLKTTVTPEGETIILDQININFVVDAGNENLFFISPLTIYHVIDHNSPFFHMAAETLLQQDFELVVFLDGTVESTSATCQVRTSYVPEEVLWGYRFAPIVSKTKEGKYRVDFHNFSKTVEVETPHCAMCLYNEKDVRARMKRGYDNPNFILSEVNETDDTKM
# Numbers stand for hits; - = inactive; . = no result given; + = active, no number.
SMILES,DTT redox prof,Cl transport mod,Autophagy HCS,Dynein transport,ROMK mod
C=CCn1c(CSCc2ccc(C)cc2)nnc1SCC(=O)NCc1ccccc1,-,-,-,-,-
COC(=O)Nc1ccc(S(=O)(=O)N2CCC(C(=O)NC3CCCCC3)CC2)cc1,-,-,-,-,-
Fc1cccc(NC(=S)NCCCN2CCOCC2)c1,-,-,-,-,.
Cc1ccccc1OCc1csc(N)n1,-,-,-,-,-
O=C(c1cccc(S(=O)(=O)N2CCOCC2)c1)N1CCCCCC1,-,.,+,-,.
COc1ccc2[nH]c3c4c(ccc3c2c1)C(=O)C=CC4=O,.,-,.,-5.2,.
COc1ccc(CN2CCCC(CNC(=O)c3ccc(F)cc3)C2)c(C)c1C (stereo unspecified),-,-,-,-,-
COc1ccc(NC2=NC(=S)N(c3ccccc3C)C23CCCCC3)cc1,-,89,-,-,.
CS(=O)(=O)Nc1nnc(SCC(=O)N(c2ccccc2)c2ccccc2)s1,-,-,-,-,.
Cc1ccc(S(=O)(=O)Nc2ccc(-c3nc4ccc(C)cc4s3)cc2)cc1,-,-,-,-,.
COC(=O)c1ccc(Nc2cc(C)nc(-c3ccccc3O)n2)cc1,-,6.2,-,-,-
COCc1c(C(=O)N/N=C/c2cccc3ccccc23)nnn1-c1nonc1N,-,-,-,-,-
O=C(CCCC(=O)NNC(=O)Nc1ccccc1)NNC(=O)Nc1ccccc1,-,-,-,-,-
CCOC(=O)C(NC(C)=O)C(=O)Nc1ccc(C)cc1C (stereo unspecified),-,-,-,-,-
Cc1cccc(C(=O)NC(=S)N2CCc3ccccc3C2)c1,-,125,-,-,9.1
CCN(CC)c1ccc(NC2=C(Cl)C(=O)c3ccccc3C2=O)cc1,-,-,-,-4.4,.
CC(C)c1ccc2c(c1)C1(NN=C(c3ccccc3)S1)C(=O)N2 (stereo unspecified),-,-,+,-,-
CCCCCCCCCCCCCCCC[n+]1cccc(C(=O)N(CC)CC)c1,-,-,-,-5.1,.
COc1ccccc1C(=O)NNC(=S)NC(=O)c1ccco1,-,16,-,-,.
COC(=O)c1ccc(COc2ccccc2/C=N/NC(=O)c2cccnc2)cc1,-,-,-,-,-
Cc1ccnc(NC(=O)CSc2cc(=O)n(C)c3ccccc23)c1,-,.,+,-,.
CCOc1c(Cl)cc(/C=N/NC(N)=S)cc1OC,-,-,-,-,-
O=C(NCc1csc(-c2cccs2)n1)C1CCC1,.,-,.,-,.
Cc1ccccc1N=Nc1ccc(O)c2ncccc12,-,41,-,-,-
CCc1ccc2[nH]c(=O)c(CN(CCN(CC)CC)C(=O)Nc3ccccc3OC)cc2c1,-,-,+,-,.
SMILES,DTT redox prof,Cl transport mod,Autophagy HCS,Dynein transport,ROMK mod
Cc1ccc(-c2cn(-c3ccccc3)c(SCC(=O)NC3CCS(=O)(=O)C3)n2)cc1C (stereo unspecified),.,12,-,-,-
Cc1ccccc1NS(=O)(=O)c1cc(C(=O)NCc2ccco2)ccc1C,-,.,-,-,-
O=C(CC(=O)c1ccccc1O)c1ccc(F)cc1,-,24,-,-,-
O=C(CSCc1ccc(Cl)cc1)Nc1ccc(-c2nnc(-c3ccccc3)o2)cc1,-,-,+,-,.
CC(=O)Nc1ncc(Cc2cc(Cl)ccc2Cl)s1,-,-,+,-,-
Cc1[nH][nH]c(=O)c1N=Nc1ccccc1C#N,-,-,-,-,-
CCCn1c(=O)c2ccccc2n2c(SCC(=O)N3CCc4ccccc4C3)nnc12,-,-4.1,-,-,.
COc1ccc(-c2ccc3c(N)c(C(=O)c4ccc(OC)c(OC)c4)sc3n2)cc1,-,-,+,-,-
CC(Oc1ccc(Cl)cc1)C(=O)NNC(=S)NC(=O)c1ccco1 (stereo unspecified),-,26,-,-,-
Cc1cc(C(=O)OCC(=O)NC2CCCCC2)c(C)o1,51,-,-,-,.
CC(=O)C1=C(C)NC(SCC(=O)c2ccc(-c3ccccc3)cc2)=C(C#N)C1c1cccnc1 (stereo unspecified),-,-,+,-,.
O=C(NNC(=O)c1sccc1-n1cccc1)c1ccccc1,-,-,-,-,.
C=CCc1cc(Cl)ccc1OCCOCCNC(C)(C)C,-,-,+,-,-
Cc1ccc2nsnc2c1NC(=S)NC(=O)c1ccco1,-,9.3,-,-,-
CC(C)N(C(=O)CS(=O)(=O)c1ccc(Cl)c(Cl)c1)C(C)C,-,-,-,-,-
COC(=O)/C(=C1/Oc2ccc(C(C)(C)C)cc2S1)C(F)(F)F,-,-,-,-,-
COc1ccccc1C(O)(C(=O)NN(C)c1ccccc1)c1ccccc1OC,-,-,-,-,.
Cc1ccc(NC(=O)COC(=O)Cc2ccsc2)c(C)c1,-,-,-,-,-
CCCC1=NN2C(=N)/C(=C\c3cc(C)n(-c4cccc(C)c4)c3C)C(=O)N=C2S1,-,-,-,-,-
CCSCCOC(=O)C1=C(C)N(C)C(=O)NC1c1cc(OC)ccc1OC (stereo unspecified),-,4.2,-,-,-
O=C(Nc1ccc(N2CCCC2)c(Cl)c1)c1cccs1,-,-,-,-,-
COc1ccccc1C1OC2=C(Nc3ccc([N+](=O)[O-])cc3N2)C1=O (stereo unspecified),.,-,.,-,.
COc1ccc(OC)c(-c2oc3ccccc3c(=O)c2O)c1,-,6.8,-,-,.
O=C(Nc1ccc(Cl)cc1)Nc1nnc(-c2ccncc2)s1,-,-,-,-,.
COC1=C(c2ccccc2)C(=O)c2ccccc2C1=O,-,-,-,-,-
SMILES,DTT redox prof,Cl transport mod,Autophagy HCS,Dynein transport,ROMK mod
C[C@@H](C(=O)N1CCNCC1)n1cc(CCCN=C(N)N)nn1,-,2,-,-,.
CCOc1ccccc1NC(=O)COC(=O)CC(NC(N)=O)c1ccc(Cl)cc1 (stereo unspecified),-,-,-,-,-
Cn1nc([N+](=O)[O-])c(C(C#N)c2ccccn2)c(Cl)c1=O (stereo unspecified),-,-,-,-5.9,-
Cc1cc(N/N=C/c2ccc(O)cc2O)nc(-c2ccccc2O)n1,-,-,+,-,-
COc1ccc(-c2cn3nc4c(nc3n2)CCCC4)cc1,-,.,-,-,-3.2
O=C(NCCC1=CCCCC1)C(=O)NCc1ccncc1,-,-,-,-,-
CCOC(=O)c1ccc(NC(=O)c2ccccc2[N+](=O)[O-])cc1,-,-,-,-,.

# Screening data from PubChem.
